Measurements reported in ChEMBL document CHEMBL1138718, “CVT-4325: a potent fatty acid oxidation inhibitor with favorable oral bioavailability” (Bioorg Med Chem Lett, 2004).

How the values were obtained:
[1] = Metabolic stability as percent of drug remaining after incubation with human liver S9 for 30 min was determined; type: ADME, subcellular, Liver S9 fraction; settings: for remaining at 0.5 h: liver S9, read-out: Activity
In short: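 Incubation with human liver S9 (2 mg/mL) plus NADPH for 30 min, read as percent parent remaining. A standard was run in every assay, and data were accepted only if the standard fell within ±5% of its historical mean.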

[2] = Bioavailability in dog after 4 mg/kg oral dose; type: ADME, organism-based, Canis lupus familiaris; settings: in vivo
[3] = Area under curve for the compound was determined in dog after 4 mg/kg oral dose; type: ADME, organism-based, Canis lupus familiaris; set-up: dose 4 mg/kg, route oral; settings: in vivo
[4] = Area under curve for the compound was determined in rats after 2 mg/kg oral dose; type: ADME, organism-based; set-up: dose 2 mg/kg, route oral; settings: rat, in vivo
[5] = Oral bioavailability in rat (dose 2 mg/kg); type: ADME, organism-based; settings: in vivo
[6] = Half life in dog after 1 mg/kg intravenous dose; settings: in vivo
[7] = Half life in rats after 1 mg/kg intravenous dose; settings: rat, in vivo
[8] = Plasma clearance in dog after 1 mg/kg intravenous dose; settings: in vivo
[9] = Plasma clearance in rats after 1 mg/kg intravenous dose; settings: rat; for clearance: plasma
[10] = Bioavailability in dog after 5 mg/kg oral dose; type: ADME, organism-based, Canis lupus familiaris; settings: in vivo
[11] = Area under curve for the compound was determined in dog after 5 mg/kg oral dose; type: ADME, organism-based, Canis lupus familiaris; set-up: dose 5 mg/kg, route oral; settings: in vivo
[12] = Half life in dog after 1 mg/kg intravenous dose; settings: in vivo; remark: listed apart in the source
[13] = Plasma clearance in dog after 1 mg/kg intravenous dose; settings: in vivo; remark: listed apart in the source

SMILES | remaining at 0.5 h [1] [%] | other results
Cc1nc2cc(OC[C@H](O)CN3CCN(Cc4nc(-c5ccc(C(F)(F)F)cc5)no4)CC3)ccc2s1 | 72 | –
Cc1nc2cc(OC[C@H](O)CN3CCN(CC(=O)Nc4c(C)cccc4C)CC3)ccc2s1 | – | AUC [4]: 30.5 ng·h/mL; F [5]: 19%; half-life [7]: 84 min; Plasma clearance ([9]; in vivo): 54.5 mL/min/kg
Cc1nc2cc(OC[C@H](O)CN3CCN(Cc4nc(-c5ccc(C(F)(F)F)cc5)sc4C)CC3)ccc2s1 | 40 | –
Cc1nc2cc(OC[C@H](O)CN3CCN(Cc4csc(-c5ccc(C(F)(F)F)cc5)n4)CC3)ccc2s1 | 40 | –
Cc1nc2cc(OC[C@H](O)CN3CCN(Cc4noc(-c5ccc(Cl)cc5Cl)n4)C[C@@H]3C)ccc2s1 (stereo in doubt; 31) | 17 | –
Cc1nc2cc(OC[C@H](O)CN3CCN(Cc4noc(-c5ccc(C#N)cc5)n4)CC3)ccc2s1 | 56 | –
Cc1nc2cc(OC[C@H](O)CN3CCN(Cc4nnc(-c5ccc(Cl)cc5)o4)CC3)ccc2s1 | 34 | –
Cc1nc2cc(OC[C@H](O)CN3CCN(Cc4noc(-c5ccc(Cl)cc5Cl)n4)CC3)ccc2s1 | 33 | –
Cc1nc2cc(OC[C@H](O)CN3CCN(Cc4nc(-c5ccc(Cl)cc5)no4)CC3)ccc2s1 | 66 | –
Cc1nc2cc(OC[C@H](O)CN3CCN(Cc4nc(-c5ccc(C(C)(C)C)cc5)no4)CC3)ccc2s1 | 39 | –
Cc1nc2cc(OC[C@H](O)CN3CCN(Cc4noc(-c5ccc(Cl)cc5Cl)n4)C[C@@H]3C)ccc2s1 (stereo in doubt; 32) | – | Activity ([1]; s9, 0.5 h, 0.5 h): 30%
Cc1nc2cc(OC[C@H](O)CN3CCN(Cc4nnc(-c5ccc(C(F)(F)F)cc5)o4)CC3)ccc2s1 | 49 | –

Now from value to compound, other results behind:

remaining at 0.5 h [1] [%] | SMILES | other results
42 | Cc1nc2cc(OC[C@H](O)CN3CCN(Cc4noc(-c5cccc(F)c5)n4)CC3)ccc2s1 | –
25 | Cc1nc2cc(OC[C@H](O)CN3CCN(Cc4nnc(-c5ccc(C(C)(C)C)cc5)o4)CC3)ccc2s1 | –
31 | Cc1cccc(-c2nc(CN3CCN(C[C@@H](O)COc4ccc5sc(C)nc5c4)CC3)no2)c1 | –
43 | Cc1nc2cc(OC[C@H](O)CN3CCN(Cc4coc(-c5ccc(C(F)(F)F)cc5)n4)CC3)ccc2s1 | –
74 | Cc1nc2cc(OC[C@H](O)CN3CCN(Cc4noc(-c5ccc(C(F)(F)F)cc5)n4)CC3)ccc2s1 | Bioavailabiility [2]: 93%; AUC [3]: 1776 ng·h/mL; AUC ([4]; read-out: AUC): 282 ng·h/mL; bioavailability [5]: 38%; half-life [6]: 816 min; half-life [7]: 192 min; Plasma clearance [8]: 12.2 mL/min/kg; clearance [9]: 22.5 mL/min/kg
31 | Cc1nc2cc(OC[C@H](O)CN3CCN(Cc4noc(-c5ccc(C(C)C)cc5)n4)CC3)ccc2s1 | –
48 | Cc1nc2cc(OC[C@H](O)CN3CCN(Cc4noc(-c5ccc(Cl)cc5)n4)CC3)ccc2s1 | –
38 | Cc1nc2cc(OC[C@H](O)CN3CCN(Cc4noc(-c5cccc(Cl)c5)n4)CC3)ccc2s1 | –
43 | Cc1nc2cc(OC[C@H](O)CN3CCN(Cc4noc(-c5ccc(C(F)(F)F)cc5)n4)C[C@@H]3C)ccc2s1 | Bioavailabiility [10]: 30%; AUC [11]: 1093 ng·h/mL; AUC ([4]; read-out: AUC): 253 ng·h/mL; bioavailability [5]: 29%; half-life [12]: 2.71 days; half-life [7]: 240 min; Plasma clearance [13]: 4.6 mL/min/kg; clearance [9]: 19.7 mL/min/kg
39 | COc1ccc(-c2nc(CN3CCN(C[C@@H](O)COc4ccc5sc(C)nc5c4)CC3)no2)cc1 | –
21 | Cc1nc2cc(OC[C@H](O)CN3CCN(Cc4nc(-c5ccc(C(C)C)cc5)no4)CC3)ccc2s1 | –
18 | Cc1nc2cc(OC[C@H](O)CN3CCN(Cc4noc(-c5ccc(C(C)(C)C)cc5)n4)CC3)ccc2s1 | –
30 | Cc1nc2cc(OC[C@H](O)CN3CCN(Cc4noc(-c5ccc(Cl)c(Cl)c5)n4)CC3)ccc2s1 | –
36 | Cc1nc2cc(OC[C@H](O)CN3CCN(Cc4nc(-c5ccc(Cl)c(Cl)c5)no4)CC3)ccc2s1 | –
50 | Cc1nc2cc(OC[C@H](O)CN3CCN(Cc4noc(-c5ccc(F)cc5)n4)CC3)ccc2s1 | –
29 | Cc1nc2cc(OC[C@H](O)CN3CCN(Cc4nc(-c5ccc(Cl)cc5Cl)no4)CC3)ccc2s1 | –
